DENV2 CPE rescue = inhibitors of DENV2 cytopathic effect | DENV2-infected cells, cytopathic effect rescue, plate reader | CPE inhibition, % at 9.99 µM | actives 1.7% (n = 350,000) | AID 651640; in the data active = CPE inhibition above about 20%, passing the limit was not always enough; inconclusive = no clear call, values can overlap the other calls; tested in BHK-21 cells;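 note: 0% = median of neutral control wells and 100% = median of positive control wells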
CaV13 ICDI inh = Disruptors of the CACNA1D IQ motif to Ca2+-dependent inactivation inhibitor domain association, primary screening, Förster resonance energy transfer in intact living … | HEK cells, CFP/YFP FRET ICDI-IQ, plate reader, 10 min; percent FRET-ratio fall versus neutral wells | inhibition, % at 12.3 µM | actives 0.098% (n = 340,000) | AID 743397;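 active = mean replicate inhibition of at least 30% and at least 1% of replicates passing that level; inconclusive = only one of the two criteria is met; inactive = neither criterion is met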;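 note: 0% = median of the neutral control wells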
SIRT5 block = inhibitors of human sirtuin-5 desuccinylase; Purified SirT5, succinyl-peptide AMC, trypsin-coupled fluorescence; actives 1.1% (n = 330,000); Q9NXA8; inhibition, % at 15 µM; in the data active = inhibition above about 15%; inconclusive = no clear call, values can overlap the other calls
Target sequence (Q9NXA8 whole entry, looked up): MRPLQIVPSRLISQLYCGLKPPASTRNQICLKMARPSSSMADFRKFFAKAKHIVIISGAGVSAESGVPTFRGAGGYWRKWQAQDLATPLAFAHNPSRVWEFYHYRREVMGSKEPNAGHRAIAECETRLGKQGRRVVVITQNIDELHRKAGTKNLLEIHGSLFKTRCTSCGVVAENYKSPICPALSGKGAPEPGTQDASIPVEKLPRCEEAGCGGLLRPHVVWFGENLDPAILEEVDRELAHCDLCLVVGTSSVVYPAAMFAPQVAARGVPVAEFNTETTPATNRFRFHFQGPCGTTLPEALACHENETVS
S100A4 inh HTS = inhibitors of human S100A4 binding to myosin IIA peptide; S100A4/TAMRA-MyoIIA peptide fluorescence polarization; actives 0.14% (n = 360,000); P26447; inhibition, % at 10.7 µM;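 active = mean inhibition of at least 70% across replicates, with every replicate also reaching that level; inconclusive = mean inhibition reaches 70% but some replicates fall short; inactive = mean inhibition below 70%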
Target sequence (P26447 whole entry, looked up): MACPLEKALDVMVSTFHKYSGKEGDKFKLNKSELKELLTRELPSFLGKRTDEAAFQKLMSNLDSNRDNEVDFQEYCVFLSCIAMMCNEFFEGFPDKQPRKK
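Compound dosing: one dose per compound; test system: human S100A4 monomer with TAMRA-labelled myosin IIA peptide; probe or stimulus: TAMRA-labelled myosin IIA heavy-chain peptide probe, 5 nM; medium: HEPES buffer with Ca2+, pH 7.2; schedule: 5 min incubation before reading; benchmarks: neutral control DMSO, positive control TFP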
AF4-AF9 inh = blocks AF4 peptide binding to human AF9; P42568; AlphaScreen, biotin-AF4 peptide binding to FLAG-AF9; inhibition, % at 10 µM; AID 651704; actives 0.47% (n = 350,000);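 active = every replicate reaching a set inhibition limit, whatever the replicate mean, cut at about 25% in these data; inconclusive = mean inhibition reaches that limit but some replicates miss it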;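 note: 0% = plate neutral control median and 100% = total signal loss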
* = called active by the depositor; ? = inconclusive; . = not tested or not shown; ! = a repeat was not active. Rows were chosen to be rich in hits. Some 2.7% of all compounds tested hit in one or more screens of this group.

SMILES | DENV2 CPE rescue | CaV13 ICDI inh | SIRT5 block | S100A4 inh HTS | AF4-AF9 inh
C/C(=N\Nc1ccc(C(=O)O)cc1)c1ccc(Br)cc1 | 14 | -6 | 21* | -6 | -3
C[C@@H]1CN([C@H](C)CO)C(=O)CCCn2nncc2CO[C@@H]1CN(C)S(=O)(=O)c1ccc2ccccc2c1 | -4 | -6 | 1 | 93*! | 4
CO[C@@H]1CN(C)C(=O)c2cc(NS(=O)(=O)CC(F)(F)F)ccc2OC[C@H](C)N(CC2CCCCC2)C[C@@H]1C | 5 | . | 6 | 4 | 1
CCOc1ccccc1NC(=O)C1CCN(c2ccc(S(=O)(=O)N3CCCC3)cc2)CC1 | -5 | -7 | 17* | -3 | 4
C[C@@H]1CN([C@H](C)CO)C(=O)c2cc(NC(=O)Cn3cnnn3)ccc2O[C@H]1CN(C)Cc1ccc2c(c1)OCO2 | 21* | . | 3 | -1 | 1
CC(C)CC#Cc1ccc2c(c1)O[C@@H](CN(C)C(=O)Cc1cccnc1)[C@H](C)CN([C@@H](C)CO)S2(=O)=O | 2 | . | 2 | 1 | 4
COc1ccc(NC(=O)Nc2ccc3c(c2)CC(=O)N([C@H](C)CO)C[C@H](C)[C@H](CN(C)C(=O)NC2CCCCC2)O3)cc1 | 29* | . | -3 | 7 | 0
C[C@@H]1CN([C@@H](C)CO)C(=O)Cc2cc(NC(=O)Nc3ccc(C(F)(F)F)cc3)ccc2O[C@@H]1CN(C)CC1CC1 | 9 | . | -4 | 4 | 0
CN1C(C(=O)NCCc2cccs2)CC2Cn3c(nc4cc(Cl)c(Cl)cc43)C21 (configuration not stated) | 80* | -4 | . | -3 | 5
COc1ccccc1N1CCN(S(=O)(=O)CCNC(=O)CCc2ccccc2)CC1 | 119* | -15 | 1 | -3 | -6
CC(C)[C@@H](C)NC(=O)N(C)C[C@@H]1OCc2ccccc2-c2c(n(C)c3ccccc23)C(=O)N([C@@H](C)CO)C[C@@H]1C | 12 | . | 19* | -3 | -2
CC(=O)C1CN(S(=O)(=O)c2ccc(C)cc2)C(c2ccccc2)CC1C (configuration not stated) | 39* | -13 | 4 | -3 | .
CC(C)=NNc1nc2c(c(=O)[nH]c(=O)n2C)n1CCc1ccccc1 | 5 | -5 | 37* | 25 | 18
C[C@H]1CN([C@@H](C)CO)C(=O)Cc2cc(NS(C)(=O)=O)ccc2O[C@H]1CN(C)Cc1ccc(Cl)c(Cl)c1 | -7 | . | 4 | 8 | 1
O=C(Nc1ccccc1)N1CCCCN2[C@H](CO)[C@H](c3ccc(Br)cc3)[C@@H]2C1 | 28* | . | -11 | -3 | -5
O=S(=O)(c1ccccc1)N1CC2(C1)[C@H](c1ccccc1)[C@H](CO)N2CC1CCOCC1 | -8 | . | -2 | 11 | -3
C[C@H]1CN([C@@H](C)CO)C(=O)c2ccccc2-c2ccccc2CO[C@H]1CN(C)Cc1ccc2c(c1)OCCN2C | -2 | . | 0 | 9 | 34*
CC(C)Cc1nnc(NC(=O)Cc2ccc([N+](=O)[O-])cc2)s1 | . | -5 | 29* | -3 | -2
C[C@@H](NC(=O)C[C@@H]1C=C[C@H](NC(=O)C2CC2)[C@H](CO)O1)c1ccccc1 | 3 | . | 9 | 1 | 0
CC(C)CC#Cc1ccc([C@@H]2[C@@H](CO)N3C(=O)CN(C(=O)Cc4cccnc4)C[C@@H]23)cc1 | -4 | . | -5 | . | 2
COc1ccc2c(c1)[C@H]1[C@H](CO2)[C@H](c2ccccc2)[C@]2(C)C(=O)Nc3ccc(Cl)cc3C(=O)N12 | 33* | -10 | . | -7 | .
CCn1cc(C(=O)NCCc2ccc(Cl)cc2)c(=O)c2cc(S(=O)(=O)N(C)C)ccc21 | 1 | -5 | -6 | 1 | -8
C/C=C/c1ccc([C@@H]2[C@@H](CNC(=O)CC)N(C(=O)CC)[C@H]2CO)cc1 | 6 | . | -2 | -9 | -1
CCOC(=O)c1ccc(S(=O)(=O)N2CCC(C(=O)OCC)CC2)cc1 | . | -10 | 0 | 0 | -5
C[C@H](CO)N1C[C@H](C)[C@H](CN(C)C(=O)Nc2ccc3c(c2)OCO3)Oc2ncc(C#CC3(O)CCCC3)cc2C1=O | 8 | . | 3 | 18 | -5
O=C(COc1ccccc1)NCC(c1ccco1)N1CCN(c2ccc(F)cc2)CC1 (configuration not stated) | 1 | -2 | 19* | 7 | 6
COc1ccc(S(=O)(=O)Nc2ccc3c(c2)C(=O)N([C@H](C)CO)C[C@@H](C)[C@@H](CN(C)S(=O)(=O)c2ccc(F)cc2)O3)cc1 | 1 | . | 3 | -1 | 1
